Screening results deposited in PubChem by several laboratories.
Compounds with a hit are over-represented: about 2.6% of the library has one in this group of screens.
VIM-2 inh: inhibitors of Pseudomonas aeruginosa VIM-2 metallo-beta-lactamase | purified VIM-2, nitrocefin hydrolysis, epi-absorbance fluorescence | inhibition, % at 5.6 µM | actives 0.89% (n = 290,000) | AID 1527;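 active = inhibition above the mean of all tested compounds plus 3 SD, cutoff set per screening run, cut at about 7.5% in these data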;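 note: red hydrolysis product quenches plate fluorescence so inhibitors raise well fluorescence; 0% = enzyme with DMSO and 100% = DMSO without enzyme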
Runt-CBFb FRET: Runt domain-CBFb interaction inhibition; inhibition, % at 20 µM; Q01196+Q13951; Cerulean-Runt/Venus-CBFb FRET ratio 530/480, 1 h; actives 0.46% (n = 220,000);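 active = inhibition over about 50% at 20 µM in the single-dose screen, limit read from the data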;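 note: 0% = DMSO wells and 100% = excess unlabeled CBFb competitor control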
Target sequence (Q01196 whole entry, looked up, the tested form may be a part): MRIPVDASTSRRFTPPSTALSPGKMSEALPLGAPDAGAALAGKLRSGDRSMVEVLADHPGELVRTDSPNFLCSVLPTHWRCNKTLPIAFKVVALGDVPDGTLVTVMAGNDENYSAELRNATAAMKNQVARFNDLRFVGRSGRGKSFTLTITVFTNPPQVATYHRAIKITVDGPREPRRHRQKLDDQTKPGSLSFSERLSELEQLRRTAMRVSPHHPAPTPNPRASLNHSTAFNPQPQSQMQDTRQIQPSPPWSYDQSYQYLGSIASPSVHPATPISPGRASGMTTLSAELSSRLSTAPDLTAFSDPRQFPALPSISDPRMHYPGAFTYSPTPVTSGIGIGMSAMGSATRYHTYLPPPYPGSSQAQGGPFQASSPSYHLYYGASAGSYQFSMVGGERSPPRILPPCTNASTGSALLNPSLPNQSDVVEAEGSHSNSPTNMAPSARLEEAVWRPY
Target sequence (Q13951 whole entry, looked up, the tested form may be a part): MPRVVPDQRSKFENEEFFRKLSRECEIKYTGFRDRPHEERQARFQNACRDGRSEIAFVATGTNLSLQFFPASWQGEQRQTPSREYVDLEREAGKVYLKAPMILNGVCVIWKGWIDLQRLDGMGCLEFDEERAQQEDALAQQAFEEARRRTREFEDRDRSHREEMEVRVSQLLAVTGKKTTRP
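Buffer or medium: Tris pH 7.5 buffer with BSA. Assay system: Cerulean-labeled Runt domain protein. Amount: each fluorescent fusion protein 100 nM. Read-out basis: loss of energy transfer signal. Incubation: 1 h compound exposure, room temperature. Probe or stimulus: Venus-CBFb binding partner, 100 nM. Detection: FRET, excitation 422 nm, emission at 530 and 480 nm.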
RanGTP-Imp inh: inhibitors of RanGTP-importin-beta interaction, primary screen, biochemical, FRET, CFP-Ran, YFP-importin-beta, homogeneous. inhibition, % (no concentration beside the values). cell-free CFP-Ran/YFP-importin-beta FRET ratio. actives 1.1% (n = 300,000);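 active = more than half of the replicate wells show a fall in the fluorescence ratio signal beyond about 16%, limit read from the data, passing the limit was not always enough; inconclusive = exactly half of the replicate wells pass the set limit; inactive = fewer than half of replicates pass the limit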;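 note: 0% = DMSO wells and 100% = Ran loaded with GDP instead of GTP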
Runt-SMMHC FRET: blocks binding of human RUNX1 Runt domain to CBFb-SMMHC; Q01196+Q13951; Cerulean-Runt/Venus-CBFb-SMMHC FRET ratio 530/480, 1 h; inhibition, % at 20 µM; actives 0.74% (n = 220,000);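 active = mean inhibition across duplicate retests at 20 µM reaching about 50%, limit read from the data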;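 note: 0% = DMSO wells and 100% = wells with excess untagged CBFb-SMMHC; inhibitors lower the FRET ratio by blocking Runt binding to CBFb-SMMHC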
IMP-1 inhibitor: inhibitors of Pseudomonas aeruginosa IMP-1 metallo-beta-lactamase; purified IMP-1, nitrocefin hydrolysis, epi-absorbance fluorescence; inhibition, % at 5.6 µM; actives 0.45% (n = 290,000);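 active = inhibition above the mean plus 3 SD of all compounds in the same screening run, cut at about 4.5% in these data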;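 note: 0% = IMP-1 with DMSO and 100% = DMSO wells lacking enzyme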
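Material – recombinant IMP-1 enzyme, purified · Amount – IMP-1 0.2 nM before substrate addition · Medium – HEPES buffer pH 7.1 with ZnSO4 and Brij 35 · Timing – 25 °C, 15 min preincubation, 25 min reaction · Measured by – plate fluorescence quenching by hydrolysis product, ex 480/em 530 nm · Read-out – percent enzyme inhibition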
YIC counter: counter-screen for RanGTP-importin-beta inhibitors: YIC FRET probe; AID 435026; shares compounds with RanGTP-Imp inh; IC50, µM; Purified YIC probe, intramolecular FRET ratio YFP/CFP; actives 40% (n = 1,000);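 active = fitted half-maximal inhibitory concentration no more than tenfold above the top dose tested; inconclusive = flat fit with 30 to 70% activity, or poor fit; inactive = half-maximal concentration beyond tenfold above the top dose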
* hit, by the source's call; ? = inconclusive; . = no result shown.

SMILES	VIM-2 inh	Runt-CBFb FRET	RanGTP-Imp inh	Runt-SMMHC FRET	IMP-1 inhibitor	YIC counter
CCN(c1ccccc1)S(=O)(=O)c1ccc(C(=O)Nc2ccc(C)cn2)cc1	.	.	-2.5	.	.	.
Oc1cccc(Nc2c3ccccc3nc3ccccc23)c1	11.4*	.	50.4*	.	-4.2	>50
Fc1ccc(Nc2c3c(nc4ccccc24)CCC3)cc1	-0.8	-0.5	2.2	3.4	-6.1	.
Cc1cc2c(c(=O)n1CC1CCCO1)C(c1ccco1)C(C#N)=C(N)O2 (stereo not given)	-3.3	111.9*	22.7*	38.6	-2.3	14.1*
COc1cccc(NC(=O)CSc2ncc(S(=O)(=O)c3ccccc3)c(=O)[nH]2)c1	-1.0	-0.7	30.4*	-0.4	-4.1	>50
CC(C)(C)Nc1nc(SCC(=O)Nc2ccccc2)nc(N2CCOCC2)n1	0.6	-2.8	21.5*	3.2	-2.1	>50
CCn1cc(Cl)c(C(=O)Nc2c(C)nn(Cc3c(F)c(F)c(F)c(F)c3F)c2C)n1	-4.0	.	2.9	.	0.1	.
CC(=O)Nc1ccc(S(=O)(=O)NCc2nc(-c3cccc(C)c3)no2)cc1	-5.4	.	15.3*	.	-1.9	39.1*
O=C(c1ccc(Cl)cc1)N1CCN(C(=O)c2ccco2)CC1	-2.3	-1.4	-0.2	0.2	-2.5	.
CCOC(=O)c1ccc(CNC(=O)CSc2nnc(-c3ccncc3)o2)cc1	-9.4	2.0	25.9*	-4.9	-2.4	>50
O=C(NCCc1ccc(Cl)cc1)c1ccc(Br)s1	-3.7	.	-0.3	.	-2.6	.
COCc1n[nH]c(=S)n1-c1ccccc1	4.5	0.4	1.6	4.3	-5.2	.
N#Cc1c(N)nc2c(c1-c1ccccc1)CCC2	2.2	5.1	28.9*	14.8	0.4	9.8*
O=C(CSc1nnc(-c2ccc(F)cc2)o1)Nc1ccc(S(=O)(=O)N2CCCC2)cc1	-5.4	-2.2	16.8*	1.2	-3.0	>50
CCn1nc(NC(=O)c2cccnc2)c2cc3cccc(C)c3nc21	0.8	11.3	-18.3	-22.2	-3.7	.
O=c1c2cc(NC(=S)N3CCC(N4CCCCC4)CC3)ccc2nc2n1CCCCC2	-1.1	1.2	23.2*	-3.3	-1.6	>50
CC1C=CCC2C(=O)N(c3ccccc3OC(=O)c3cccs3)C(=O)C12 (stereo not given)	-1.4	-0.5	21.5*	-1.2	1.8	>50
CCC(C)NC(=O)c1cc2c(=O)n3ccccc3nc2s1 (stereo not given)	1.3	.	-1.1	.	-1.7	.
COc1ccc(C(=O)Nc2ccc3cn[nH]c3c2)c(OC)c1	-1.9	-2.0	1.4	-1.8	-0.5	.
Cc1ccc2nc(NCC(=O)O)nc(-c3ccccc3)c2c1	-0.4	22.6	22.2*	-13.8	-2.9	47.9*
N#CCCN(C(=O)Nc1ccc(Cl)cc1)c1ccccc1	-1.2	-0.6	95.6*	-4.0	2.3	>50
CC1CCCCN1Cc1c(O)ccc2c(=O)c(-c3nc4ccccc4s3)coc12 (stereo not given)	0.6	10.4	38.0*	25.1	-0.8	<0.38*
C/C(=N\NC(=O)c1c(C)nc2ccccn12)c1ccc(O)cc1O	1.2	.	20.7*	.	0.6	47.5*
CCC(=O)NC1=C(NC(C)c2ccccc2)C(=O)c2ccccc2C1=O (stereo not given)	-3.4	0.6	-3.1	-7.1	-3.7	.
O=C(NC1CCS(=O)(=O)C1)c1cccc(Cl)c1 (stereo not given)	.	.	0.2	.	.	.
SMILES	VIM-2 inh	Runt-CBFb FRET	RanGTP-Imp inh	Runt-SMMHC FRET	IMP-1 inhibitor	YIC counter
Cc1ccc(C(=O)Nc2ncc(Cc3ccc(F)cc3)s2)o1	-4.1	-2.5	27.7*	2.9	-4.5	>50
NNc1nc(-c2ccccc2)c2cc(Br)ccc2n1	0.1	.	-3.5	.	-2.0	.
CC(=O)N1c2ccc(S(=O)(=O)N3CCC(C(=O)NCc4ccc(C)cc4)CC3)cc2CC1C (stereo not given)	1.2	.	?	.	-1.4	.
CC(c1nc2ccccc2n1Cc1ccccc1)N1CCCCC1 (stereo not given)	-0.6	.	25.9*	.	-2.9	>50
COc1ccc(C2NCCc3c2[nH]c2ccccc32)cc1COc1ccc(F)cc1 (stereo not given)	-6.0	-2.5	22.2*	-5.0	-3.7	>50
CC(=O)Cc1nsc(NC(=O)c2ccc(-c3cccc(C(F)(F)F)c3)o2)n1	-3.8	3.3	22.2*	-0.3	-6.1	>50
COc1ccc(C(CNC(=O)c2cc(F)c(F)c(F)c2F)N2CCOCC2)cc1 (stereo not given)	-2.4	-0.1	18.9*	0.7	-4.0	>50
Cc1ccc(S(=O)(=O)NC(C(=O)Oc2ccc3ccc(=O)oc3c2)c2ccccc2)cc1 (stereo not given)	-3.9	84.7*	20.4*	160.0*	-2.9	28.1*
COC(=O)Nc1sccc1C(=O)Nc1sccc1C(=O)OC	-2.6	-3.0	-7.7	-10.6	-3.0	.
Cc1ccsc1C(=O)Nc1cccc(-n2cnnn2)c1	-6.0	.	-1.8	.	-0.6	.
CCOC(=O)/C(C#N)=C/c1c(N2CCN(c3ccc(OC)cc3)CC2)nc2c(C)cccn2c1=O	-2.0	.	20.5*	.	-2.1	>50
CCOC(=O)C1(CC2CCCCO2)CCN(C(=O)Nc2ccc3c(c2)OCO3)CC1 (stereo not given)	-1.2	1.1	21.7*	4.4	-3.6	>50
COC(=O)c1ccc2c(=O)n(CCN3CCOCC3)c(SCC(=O)C(C)(C)C)nc2c1	-1.5	-0.2	18.8*	-3.3	-1.2	>50
Cc1ccccc1NC(=O)CCc1nnc2ccc(N3CCC4(CC3)OCCO4)nn12	-1.6	.	2.6	.	-1.6	.
COc1ccc2oc(C(=O)OCC(=O)Nc3ccc(C(=O)N(C)C)cc3)c(C)c2c1	-0.1	.	2.3	.	-2.8	.
O=C(Nc1ccccc1)Nc1ccc(O)c2ccccc12	.	.	12.7	.	.	.
Cc1ccc(S(=O)(=O)Nc2nc3ccccc3nc2NCc2ccco2)cc1	1.4	11.5	20.5*	36.3	-1.8	12.9*
CCN(CC)c1ccc(N2C(=NC(=O)C3CC3)SC3CS(=O)(=O)CC32)cc1 (stereo not given)	3.3	.	2.8	.	2.0	.
COC(=O)C1=CN(CC2CCCO2)C=C(C(=O)OC)C1c1cccc(O)c1 (stereo not given)	-0.5	76.4*	27.7*	87.0*	-2.3	19.8*
Cc1cc(Cl)ccc1C(=O)C1CCCN(C(=O)c2cccc(N3CCCC3=O)c2)C1 (stereo not given)	-3.7	.	1.7	.	-0.8	.
O=C(c1ccc(-n2cccc2)cc1)N1CCN(Cc2ccccc2)CC1	-0.9	-1.2	.	-4.5	-0.8	.
COc1ccc(NC(=O)CN(C)C(=O)CCCNC(=O)c2ccc(Cl)cc2)cc1	.	.	-1.3	.	.	.
CSc1ccc(CN2CCC(Oc3ccc(C(=O)N4CCCC4)cc3)CC2)cc1	-2.5	.	2.1	.	1.5	.
Cc1ncoc1C(=O)N1CCc2c([nH]c3ccccc23)C1C1CCCCC1 (stereo not given)	-0.1	-7.6	?	6.2	-0.8	.
O=C(Cn1nnc2ccccc21)N/N=C\c1cccs1	0.6	-1.7	21.7*	-2.2	-2.1	>50
